From ChEMBL document CHEMBL1250476, “Synthesis and antifungal evaluation of novel triazole derivatives as inhibitors of cytochrome P450 14alpha-demethylase” (2010)
In brackets after ≈: the same amount, converted by molar mass.

Test system: Kluyveromyces marxianus
Experiment: Antifungal activity against Candida kefyr by micro-broth dilution method
Assay type: functional
Conditions: not given
Method in brief: (§1)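 MIC80 by broth microdilution in 96-well format following NCCLS. Compounds were dissolved in DMSO, serially diluted in growth medium, inoculated and incubated at 35 °C. The endpoint was the first well with about 80% growth reduction versus the drug-free well. Values are means of three replicate tests.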

MIC [µg/mL]	SMILES
0.25 (≈ 0.415 µM)	CCCCCCCCCCCCCCCCn1cc(CN(CC(O)(Cn2cncn2)c2ccc(F)cc2F)C(C)C)nn1 (centres undefined)
0.0625 (≈ 0.122 µM)	CC(C)N(Cc1cn(Cc2ccccc2[N+](=O)[O-])nn1)CC(O)(Cn1cncn1)c1ccc(F)cc1F (centres undefined)
0.25 (≈ 0.488 µM)	CC(C)N(Cc1cn(Cc2cccc([N+](=O)[O-])c2)nn1)CC(O)(Cn1cncn1)c1ccc(F)cc1F (centres undefined)
0.25 (≈ 0.488 µM)	CC(C)N(Cc1cn(Cc2ccc([N+](=O)[O-])cc2)nn1)CC(O)(Cn1cncn1)c1ccc(F)cc1F (centres undefined)
1 (≈ 2.03 µM)	CC(C)N(Cc1cn(Cc2ccccc2C#N)nn1)CC(O)(Cn1cncn1)c1ccc(F)cc1F (centres undefined)
0.25 (≈ 0.508 µM)	CC(C)N(Cc1cn(Cc2cccc(C#N)c2)nn1)CC(O)(Cn1cncn1)c1ccc(F)cc1F (centres undefined)
0.25 (≈ 0.508 µM)	CC(C)N(Cc1cn(Cc2ccc(C#N)cc2)nn1)CC(O)(Cn1cncn1)c1ccc(F)cc1F (centres undefined)
0.0625 (≈ 0.134 µM)	CC(C)N(Cc1cn(Cc2ccccc2)nn1)CC(O)(Cn1cncn1)c1ccc(F)cc1F (centres undefined)

Test system: Trichophyton rubrum
Experiment: Antifungal activity against Trichophyton rubrum by micro-broth dilution method
Assay type: functional
Conditions: not given
Method in brief: as §1

MIC [µg/mL]	SMILES
0.25 (≈ 0.415 µM)	CCCCCCCCCCCCCCCCn1cc(CN(CC(O)(Cn2cncn2)c2ccc(F)cc2F)C(C)C)nn1 (centres undefined)
1 (≈ 1.95 µM)	CC(C)N(Cc1cn(Cc2ccccc2[N+](=O)[O-])nn1)CC(O)(Cn1cncn1)c1ccc(F)cc1F (centres undefined)
1 (≈ 1.95 µM)	CC(C)N(Cc1cn(Cc2cccc([N+](=O)[O-])c2)nn1)CC(O)(Cn1cncn1)c1ccc(F)cc1F (centres undefined)
2 (≈ 3.9 µM)	CC(C)N(Cc1cn(Cc2ccc([N+](=O)[O-])cc2)nn1)CC(O)(Cn1cncn1)c1ccc(F)cc1F (centres undefined)
2 (≈ 4.06 µM)	CC(C)N(Cc1cn(Cc2ccccc2C#N)nn1)CC(O)(Cn1cncn1)c1ccc(F)cc1F (centres undefined)
16 (≈ 32.5 µM)	CC(C)N(Cc1cn(Cc2cccc(C#N)c2)nn1)CC(O)(Cn1cncn1)c1ccc(F)cc1F (centres undefined)
< 0.125	CC(C)N(Cc1cn(Cc2ccc(C#N)cc2)nn1)CC(O)(Cn1cncn1)c1ccc(F)cc1F (centres undefined)
< 0.125	CC(C)N(Cc1cn(Cc2ccccc2)nn1)CC(O)(Cn1cncn1)c1ccc(F)cc1F (centres undefined)

Test system: Cryptococcus neoformans
Experiment: Antifungal activity against Cryptococcus neoformans after 72 hrs by micro-broth dilution method
Assay type: functional
Conditions: not given
Method in brief: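 Cryptococcus neoformans tested by NCCLS micro-broth dilution. Compounds were dissolved in DMSO, serially diluted in medium, inoculated and incubated at 35 °C. MIC80 was read at 72 h as the first well showing approximately 80% growth reduction compared with the drug-free well. Values are the mean of three replicate tests.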

MIC [µg/mL]	SMILES
2 (≈ 3.32 µM)	CCCCCCCCCCCCCCCCn1cc(CN(CC(O)(Cn2cncn2)c2ccc(F)cc2F)C(C)C)nn1 (centres undefined)
32 (≈ 62.4 µM)	CC(C)N(Cc1cn(Cc2ccccc2[N+](=O)[O-])nn1)CC(O)(Cn1cncn1)c1ccc(F)cc1F (centres undefined)
32 (≈ 62.4 µM)	CC(C)N(Cc1cn(Cc2cccc([N+](=O)[O-])c2)nn1)CC(O)(Cn1cncn1)c1ccc(F)cc1F (centres undefined)
16 (≈ 31.2 µM)	CC(C)N(Cc1cn(Cc2ccc([N+](=O)[O-])cc2)nn1)CC(O)(Cn1cncn1)c1ccc(F)cc1F (centres undefined)
64 (≈ 130 µM)	CC(C)N(Cc1cn(Cc2ccccc2C#N)nn1)CC(O)(Cn1cncn1)c1ccc(F)cc1F (centres undefined)
64 (≈ 130 µM)	CC(C)N(Cc1cn(Cc2cccc(C#N)c2)nn1)CC(O)(Cn1cncn1)c1ccc(F)cc1F (centres undefined)
16 (≈ 32.5 µM)	CC(C)N(Cc1cn(Cc2ccc(C#N)cc2)nn1)CC(O)(Cn1cncn1)c1ccc(F)cc1F (centres undefined)
8 (≈ 17.1 µM)	CC(C)N(Cc1cn(Cc2ccccc2)nn1)CC(O)(Cn1cncn1)c1ccc(F)cc1F (centres undefined)

Test system: Candida albicans
Experiment: Antifungal activity against Candida albicans SC5314 after 24 hrs by micro-broth dilution method
Assay type: functional
Conditions: SC5314, 24 h
Method in brief: (§2)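 Broth microdilution per NCCLS on Candida albicans. Compounds were dissolved in DMSO, serially diluted in growth medium, inoculated and incubated at 35 °C. Growth was read at 24 h, and MIC80 was taken as the first well with about 80% growth reduction relative to the drug-free control. Values are the mean of three replicates.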

MIC [µg/mL]	SMILES
< 0.125	CCCCCCCCCCCCCCCCn1cc(CN(CC(O)(Cn2cncn2)c2ccc(F)cc2F)C(C)C)nn1 (centres undefined)
< 0.125	CC(C)N(Cc1cn(Cc2ccccc2[N+](=O)[O-])nn1)CC(O)(Cn1cncn1)c1ccc(F)cc1F (centres undefined)
< 0.125	CC(C)N(Cc1cn(Cc2cccc([N+](=O)[O-])c2)nn1)CC(O)(Cn1cncn1)c1ccc(F)cc1F (centres undefined)
< 0.125	CC(C)N(Cc1cn(Cc2ccc([N+](=O)[O-])cc2)nn1)CC(O)(Cn1cncn1)c1ccc(F)cc1F (centres undefined)
0.25 (≈ 0.508 µM)	CC(C)N(Cc1cn(Cc2ccccc2C#N)nn1)CC(O)(Cn1cncn1)c1ccc(F)cc1F (centres undefined)
< 0.125	CC(C)N(Cc1cn(Cc2cccc(C#N)c2)nn1)CC(O)(Cn1cncn1)c1ccc(F)cc1F (centres undefined)
1 (≈ 2.03 µM)	CC(C)N(Cc1cn(Cc2ccc(C#N)cc2)nn1)CC(O)(Cn1cncn1)c1ccc(F)cc1F (centres undefined)
< 0.125	CC(C)N(Cc1cn(Cc2ccccc2)nn1)CC(O)(Cn1cncn1)c1ccc(F)cc1F (centres undefined)

Test system: Candida parapsilosis
Experiment: Antifungal activity against Candida parapsilosis by micro-broth dilution method
Assay type: functional
Conditions: Lodderomyces parapsilosis
Method in brief: as §1

MIC [µg/mL]	SMILES
0.5 (≈ 0.831 µM)	CCCCCCCCCCCCCCCCn1cc(CN(CC(O)(Cn2cncn2)c2ccc(F)cc2F)C(C)C)nn1 (centres undefined)
8 (≈ 15.6 µM)	CC(C)N(Cc1cn(Cc2ccccc2[N+](=O)[O-])nn1)CC(O)(Cn1cncn1)c1ccc(F)cc1F (centres undefined)
2 (≈ 3.9 µM)	CC(C)N(Cc1cn(Cc2cccc([N+](=O)[O-])c2)nn1)CC(O)(Cn1cncn1)c1ccc(F)cc1F (centres undefined)
4 (≈ 7.8 µM)	CC(C)N(Cc1cn(Cc2ccc([N+](=O)[O-])cc2)nn1)CC(O)(Cn1cncn1)c1ccc(F)cc1F (centres undefined)
8 (≈ 16.2 µM)	CC(C)N(Cc1cn(Cc2ccccc2C#N)nn1)CC(O)(Cn1cncn1)c1ccc(F)cc1F (centres undefined)
16 (≈ 32.5 µM)	CC(C)N(Cc1cn(Cc2cccc(C#N)c2)nn1)CC(O)(Cn1cncn1)c1ccc(F)cc1F (centres undefined)
0.5 (≈ 1.02 µM)	CC(C)N(Cc1cn(Cc2ccc(C#N)cc2)nn1)CC(O)(Cn1cncn1)c1ccc(F)cc1F (centres undefined)
0.25 (≈ 0.535 µM)	CC(C)N(Cc1cn(Cc2ccccc2)nn1)CC(O)(Cn1cncn1)c1ccc(F)cc1F (centres undefined)

Test system: Candida tropicalis
Experiment: Antifungal activity against Candida tropicalis by micro-broth dilution method
Assay type: functional
Conditions: not given
Method in brief: as §1

MIC [µg/mL]	SMILES
< 0.125	CCCCCCCCCCCCCCCCn1cc(CN(CC(O)(Cn2cncn2)c2ccc(F)cc2F)C(C)C)nn1 (centres undefined)
2 (≈ 3.9 µM)	CC(C)N(Cc1cn(Cc2ccccc2[N+](=O)[O-])nn1)CC(O)(Cn1cncn1)c1ccc(F)cc1F (centres undefined)
4 (≈ 7.8 µM)	CC(C)N(Cc1cn(Cc2cccc([N+](=O)[O-])c2)nn1)CC(O)(Cn1cncn1)c1ccc(F)cc1F (centres undefined)
1 (≈ 1.95 µM)	CC(C)N(Cc1cn(Cc2ccc([N+](=O)[O-])cc2)nn1)CC(O)(Cn1cncn1)c1ccc(F)cc1F (centres undefined)
1 (≈ 2.03 µM)	CC(C)N(Cc1cn(Cc2ccccc2C#N)nn1)CC(O)(Cn1cncn1)c1ccc(F)cc1F (centres undefined)
16 (≈ 32.5 µM)	CC(C)N(Cc1cn(Cc2cccc(C#N)c2)nn1)CC(O)(Cn1cncn1)c1ccc(F)cc1F (centres undefined)
< 0.125	CC(C)N(Cc1cn(Cc2ccc(C#N)cc2)nn1)CC(O)(Cn1cncn1)c1ccc(F)cc1F (centres undefined)
< 0.125	CC(C)N(Cc1cn(Cc2ccccc2)nn1)CC(O)(Cn1cncn1)c1ccc(F)cc1F (centres undefined)

Test system: Candida albicans
Experiment: Antifungal activity against Candida albicans Y0109 after 24 hrs by micro-broth dilution method
Assay type: functional
Conditions: Y0109, 24 h
Method in brief: as §2

MIC [µg/mL]	SMILES
0.0625 (≈ 0.104 µM)	CCCCCCCCCCCCCCCCn1cc(CN(CC(O)(Cn2cncn2)c2ccc(F)cc2F)C(C)C)nn1 (centres undefined)
0.0625 (≈ 0.122 µM)	CC(C)N(Cc1cn(Cc2ccccc2[N+](=O)[O-])nn1)CC(O)(Cn1cncn1)c1ccc(F)cc1F (centres undefined)
0.0625 (≈ 0.122 µM)	CC(C)N(Cc1cn(Cc2cccc([N+](=O)[O-])c2)nn1)CC(O)(Cn1cncn1)c1ccc(F)cc1F (centres undefined)
0.0039 (≈ 0.00761 µM)	CC(C)N(Cc1cn(Cc2ccc([N+](=O)[O-])cc2)nn1)CC(O)(Cn1cncn1)c1ccc(F)cc1F (centres undefined)
0.0156 (≈ 0.0317 µM)	CC(C)N(Cc1cn(Cc2ccccc2C#N)nn1)CC(O)(Cn1cncn1)c1ccc(F)cc1F (centres undefined)
0.0625 (≈ 0.127 µM)	CC(C)N(Cc1cn(Cc2cccc(C#N)c2)nn1)CC(O)(Cn1cncn1)c1ccc(F)cc1F (centres undefined)
0.0156 (≈ 0.0317 µM)	CC(C)N(Cc1cn(Cc2ccc(C#N)cc2)nn1)CC(O)(Cn1cncn1)c1ccc(F)cc1F (centres undefined)
0.0039 (≈ 0.00834 µM)	CC(C)N(Cc1cn(Cc2ccccc2)nn1)CC(O)(Cn1cncn1)c1ccc(F)cc1F (centres undefined)

Test system: Aspergillus fumigatus
Experiment: Antifungal activity against Aspergillus fumigatus by micro-broth dilution method
Assay type: functional
Conditions: not given
Method in brief: as §1

MIC [µg/mL]	SMILES
> 64	CCCCCCCCCCCCCCCCn1cc(CN(CC(O)(Cn2cncn2)c2ccc(F)cc2F)C(C)C)nn1 (centres undefined)
> 64	CC(C)N(Cc1cn(Cc2ccccc2[N+](=O)[O-])nn1)CC(O)(Cn1cncn1)c1ccc(F)cc1F (centres undefined)
> 64	CC(C)N(Cc1cn(Cc2cccc([N+](=O)[O-])c2)nn1)CC(O)(Cn1cncn1)c1ccc(F)cc1F (centres undefined)
> 64	CC(C)N(Cc1cn(Cc2ccc([N+](=O)[O-])cc2)nn1)CC(O)(Cn1cncn1)c1ccc(F)cc1F (centres undefined)
> 64	CC(C)N(Cc1cn(Cc2ccccc2C#N)nn1)CC(O)(Cn1cncn1)c1ccc(F)cc1F (centres undefined)
> 64	CC(C)N(Cc1cn(Cc2cccc(C#N)c2)nn1)CC(O)(Cn1cncn1)c1ccc(F)cc1F (centres undefined)
> 64	CC(C)N(Cc1cn(Cc2ccc(C#N)cc2)nn1)CC(O)(Cn1cncn1)c1ccc(F)cc1F (centres undefined)
64 (≈ 137 µM)	CC(C)N(Cc1cn(Cc2ccccc2)nn1)CC(O)(Cn1cncn1)c1ccc(F)cc1F (centres undefined)
